High-throughput results as filed in PubChem BioAssay.
The list is not random: actives were taken first. Their share in the collection is about 3.5%.
PGC1a acetyl inh = modulators of PGC1a acetylation. U2OS PGC1a acetylation, AlphaScreen anti-acetyl-lysine; with virally co-expressed GCN5 acetyltransferase. inhibition, % at 15.6 µM. 350,000 compounds, 0.17% hits. AID 651687;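 active = every replicate shows inhibition of at least 40%; inconclusive = mean inhibition at least 40% but some replicate below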
Cneo AK release = Cryptococcus neoformans lysis via adenylate kinase release. 360,000 compounds, 0.2% hits. AID 651654. lysis activity, % at 15 µM. C. neoformans lysis, adenylate kinase release luminescence, 4 h; normalised: neutral wells 0, clomiphene wells 100;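 active = mean lysis activity across replicates of at least 80%, whatever share of replicates individually reach that level; inactive = mean lysis activity below 80%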
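Material: C. neoformans cells; Schedule: 4 h static compound exposure, 37 °C, read 1 h post-reagent; Measured by: adenylate kinase release luminescence; Read-out: signal increase indicating cell lysis; Controls: Clomiphene as positive lysis control.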
ERAP1 HTS inh = inhibitors of human ERAP1 aminopeptidase | inhibition, % at 10.7 µM | 340,000 compounds, 0.15% hits | recombinant ERAP1, Leu-AMC fluorescence, 60 min | Q9NZ08 | AID 652197;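 active = mean replicate inhibition of at least 30%, or all replicates individually reaching that 30% level; inactive = mean below 30% and not every replicate reaching it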
Target sequence (Q9NZ08 whole entry, looked up): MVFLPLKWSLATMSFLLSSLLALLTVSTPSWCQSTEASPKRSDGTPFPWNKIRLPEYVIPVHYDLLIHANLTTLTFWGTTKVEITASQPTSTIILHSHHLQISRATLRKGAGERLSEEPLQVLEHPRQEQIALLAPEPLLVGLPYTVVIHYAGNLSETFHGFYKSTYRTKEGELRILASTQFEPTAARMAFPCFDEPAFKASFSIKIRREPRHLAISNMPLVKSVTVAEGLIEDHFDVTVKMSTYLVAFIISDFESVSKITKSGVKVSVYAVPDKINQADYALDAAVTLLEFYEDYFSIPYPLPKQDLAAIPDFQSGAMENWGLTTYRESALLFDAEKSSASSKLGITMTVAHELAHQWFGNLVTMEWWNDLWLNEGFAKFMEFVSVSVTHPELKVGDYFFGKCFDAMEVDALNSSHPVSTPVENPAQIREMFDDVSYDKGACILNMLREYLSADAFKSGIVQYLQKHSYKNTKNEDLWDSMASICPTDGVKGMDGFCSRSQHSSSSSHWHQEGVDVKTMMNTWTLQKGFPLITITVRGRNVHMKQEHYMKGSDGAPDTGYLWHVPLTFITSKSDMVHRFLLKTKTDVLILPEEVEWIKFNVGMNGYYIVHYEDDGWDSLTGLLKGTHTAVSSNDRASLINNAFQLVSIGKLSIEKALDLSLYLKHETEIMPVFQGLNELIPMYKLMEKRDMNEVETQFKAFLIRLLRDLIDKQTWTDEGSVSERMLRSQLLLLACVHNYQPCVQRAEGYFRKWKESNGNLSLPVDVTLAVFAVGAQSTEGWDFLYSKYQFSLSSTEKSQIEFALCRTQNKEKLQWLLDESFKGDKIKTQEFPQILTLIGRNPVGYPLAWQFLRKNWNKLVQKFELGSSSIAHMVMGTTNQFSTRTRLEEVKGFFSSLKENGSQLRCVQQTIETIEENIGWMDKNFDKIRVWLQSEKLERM
HIV Env fusion = blocks HIV Env-driven cell-cell fusion | HeLa-JRFL Env/CEM21 cell fusion, luciferase | inhibition, % at 12.3 µM | 360,000 compounds, 1.1% hits;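 active = mean replicate inhibition score of at least 50 and every replicate individually at or above 50; inconclusive = only one of the two criteria met; inactive = mean below 50 and not all replicates reaching 50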
FGF22 binding = shifts melting point of recombinant human FGF22. Q9HCT0. recombinant FGF22 thermal shift, SYPRO orange fluorescence; percent of sucrose octasulfate shift, DMSO zero. activity (Tm shift, normalised), % at 9.99 µM. 340,000 compounds, 1.5% hits;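 active = mean Tm shift, scaled 0 neutral to 100 positive control, at about 1.3% or above, every replicate too, limit read from the data; inconclusive = no clear call, values can overlap the other calls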
Ecoli rRNA inh = selective bacterial rRNA inhibition in E. coli; GFP signal change (wild-type ribosome), % (concentration not given with the values); 350,000 compounds, 1.6% hits; E. coli WT GFP vs humanized-ribosome RFP mutants, fluorescence, 24 h; active compounds read low; DMSO median 0, no signal -100;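 active = significant combined selectivity score with lowered wild-type GFP, culture density cut under 30%, mutant RFP and density less affected; inactive = any of these conditions unmet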
A number is an active result; – = inactive; ? = inconclusive; · = no result given; [ ] = another dose, or the depositor's remark.

SMILES	PGC1a acetyl inh	Cneo AK release	ERAP1 HTS inh	HIV Env fusion	FGF22 binding	Ecoli rRNA inh
COc1ccc(CCNC(=O)CSc2cn(Cc3ccccc3)c3ccccc23)cc1OC	–	–	–	–	–	–
N#Cc1ccc(NC(=O)Cn2c3[n+](c4ccc(C(F)(F)F)cc42)CCCCC3)cc1	·	·	63.5	–	–	–
N#Cc1c(F)cccc1N1CCC(C#N)CC1	·	·	·	64.0	–	–
Cc1cccc(CNC(=O)C2CCC(=O)N(C3CCCC3)C2)c1 (stereo unspecified)	·	–	–	–	–	–
CCCCCc1ccc(OCCCC[n+]2ccccc2)c(CCCCC)c1	–	·	·	·	·	·
Cc1ccc(SCc2[nH]nc3c2C(c2ccco2)C(C#N)=C(N)O3)cc1 (stereo unspecified)	–	–	·	·	·	·
C=CCn1c(SCC(=O)Nc2ncc(Cc3ccc(C)c(Cl)c3)s2)nnc1-c1ccncc1	–	–	·	·	·	·
O=C(NCc1ccc(F)cc1)Nc1cccc(Cl)c1	·	·	–	–	44	–
O=C(CNc1cccc(Cl)c1)NNC(=S)NCc1ccccc1	–	–	–	–	–	-24
OCCC1CN(Cc2ccsc2)CCN1C1CCCC1 (stereo unspecified)	·	–	–	–	–	–
CCCCn1nc2cc(C(=O)NCc3cc(C(F)(F)F)cc(C(F)(F)F)c3)ccc2c1OCC	–	–	–	·	44	–
Cc1cc(C(=O)O)ccc1-c1ccc(/C=C2\NC(=O)N(Cc3ccccc3Cl)C2=O)o1	–	·	·	·	·	·
COc1ccc(/[N+]([O-])=C/c2ccoc2)cc1	–	–	–	·	45.1	–
NS(=O)(=O)c1ccc(CCNC(=O)C(=O)c2c[nH]c3ccccc23)cc1	·	·	–	–	–	-22.0
CC(C)(C)c1cc(C(=O)Nc2cccc3ccccc23)ccn1	–	–	·	–	·	·
CC(C)c1ccc(N(C(=O)c2ccco2)C(C(=O)NC2CCCC2)c2ccncc2)cc1 (stereo unspecified)	·	–	–	62	–	–
Cc1nc2nc[nH]n2c(=O)c1NS(C)(=O)=O	–	–	·	–	·	·
COc1ccc(-c2cn3c(C)c(C(=O)Nc4cccc(NC(C)=O)c4)sc3n2)cc1	–	–	·	70.6	·	·
O=C(Cc1ccc(-n2c(=O)c3ccccc3n(Cc3ccccc3Cl)c2=O)cc1)NCC1CCCO1 (stereo unspecified)	·	·	·	–	–	–
COCc1ccc(CN2CCc3c([nH]c4ccccc34)C2CC(C)C)o1 (stereo unspecified)	–	–	–	–	43.1	–
CCN(CC)C(=O)C1=C(C)N(Cc2ccccc2)C(=O)C(CC(=O)NC2CC2)C1 (stereo unspecified)	–	–	–	–	44	–
c1csc(CNc2ncnc3ccc(-c4ccc5c(c4)OCO5)cc23)c1	–	–	–	·	43.7	–
CC1CCc2c(sc3ncn(CCO)c(=O)c23)C1 (stereo unspecified)	–	–	–	–	–	–
O=C(COC(=O)CC12CC3CC(CC(C3)C1)C2)Nc1cccnc1Cl	–	·	–	–	–	-24.2
COc1ccc(Cl)cc1S(=O)(=O)N1CCCC1=O	–	·	–	–	42.9	–
SMILES	PGC1a acetyl inh	Cneo AK release	ERAP1 HTS inh	HIV Env fusion	FGF22 binding	Ecoli rRNA inh
C[C@@H]1CCCCO[C@H](CN(C)S(=O)(=O)c2cccs2)[C@@H](C)CN([C@@H](C)CO)C(=O)c2cc(NC(=O)CCC(F)(F)F)ccc2O1	–	94.0	–	–	–	–
O=c1oc(-c2cc3ccccc3o2)nc2sc3c(c12)CCCC3	–	–	–	·	–	-23
COC(=O)[C@]12C[C@H](CC(=O)NCc3cccc(C(F)(F)F)c3)C(=O)N(Cc3ccc4c(c3)OCO4)C1=C[C@H](C(C)(C)C)O[C@@H]2C	·	·	–	59	–	–
CN(C)c1cccc(C(=O)N/C=C/n2cnc3cc(C(F)(F)F)ccc32)c1	·	·	–	–	43.1	–
CCCCN(C(=O)C1CCCC1)c1c(N)n(CCC)c(=O)[nH]c1=O	–	–	–	–	–	–
COc1ccc(OCC(O)CNC(C)c2ccccc2)cc1 (stereo unspecified)	–	–	–	–	–	–
COc1ccc(S(=O)(=O)N(C)C[C@@H]2Oc3ccc(NC(=O)Nc4cccc5ccccc45)cc3CC(=O)N([C@H](C)CO)C[C@H]2C)cc1	–	·	–	–	–	–
Cn1c(SCC(=O)Nc2sccc2C#N)nnc1C1CC1	–	–	–	–	–	–
COc1cccc(NC(=O)N(C)C[C@H]2OCc3ccccc3-c3c(n(C)c4ccccc34)C(=O)N([C@@H](C)CO)C[C@@H]2C)c1	–	–	–	55.1[16.7 µM]	–	–
C[C@@H]1CCCCO[C@H](CN(C)CC2CC2)[C@@H](C)CN([C@H](C)CO)C(=O)c2cc(NC(=O)Nc3cccc4ccccc34)ccc2O1	–	–	·	–	–	–
O=c1c(CN2CCN(c3ccccn3)CC2)coc2ccccc12	·	·	–	–	44	–
COc1cc(C(=O)ON=C2C3CC4CC(C3)CC2C4)cc(OC)c1OC	–	–	–	–	–	-22
Cc1ccc(S(=O)(=O)N(C)C[C@@H]2Oc3ccc(NC(=O)Cc4cn(C)c5ccccc45)cc3CC(=O)N([C@H](C)CO)C[C@@H]2C)cc1	–	–	–	74[16.7 µM]	–	–
CCCCN1C(=O)C(=O)NC[C@@H]1C(C)CC (stereo partly specified)	–	–	–	–	–	–
CN(C)CCn1c2ccccc2c2nc3ccc([N+](=O)[O-])cc3cc21	–	–	–	–	–	-32
COc1ccc(NC(=O)N(C)C[C@H]2Oc3c(NC(=O)C4CCCCC4)cccc3C(=O)N([C@H](C)CO)C[C@H]2C)cc1	–	–	–	–	–	–
COc1ccc(-n2cc(C(=O)c3ccc4ccccc4c3O)cn2)cc1	–	–	–	–	–	–
O=C(N/N=C/c1ccc(F)cc1)c1cccc(NC(=O)c2ccc(F)cc2)c1	·	–	–	–	–	–
Cc1ccc(S(=O)(=O)N(C)CCN(C)S(=O)(=O)c2ccc(C)cc2)cc1	–	·	–	·	43.2	–
Nc1nc(SCn2nnc3ccccc3c2=O)n[nH]1	·	–	–	–	43.2	–
OCC[C@H]1C[C@H](O)[C@@H](O)[C@@]2(CCc3ccccc3CO2)O1	–	–	–	–	–	–
O=C(Nc1ccccc1C(=O)N1CCCCCC1)c1ccc(Cl)cc1	–	·	–	–	–	-23.5
O=c1sc2ccccc2c(=O)n1Cc1ccccc1F	–	·	–	–	43.2	–
O=C(NC(=S)Nc1ccc(S(=O)(=O)Nc2nccs2)cc1)c1ccccc1F	–	·	–	–	–	-22
Nc1cc(C(=O)OCC(=O)N2CCCC2)ccc1Cl	–	–	·	·	·	·
Cc1cccc(NC(=O)CSCC(=O)Nc2cc(C(F)(F)F)ccc2N2CCOCC2)c1	·	–	–	69	–	–
CCOC(=O)Cn1nc(C(F)F)c(Br)c1C	·	·	–	–	44	–
